From PubChem BioAssay
Rows were chosen to be rich in hits. Some 2.5% of all compounds tested hit in one or more screens of this group.
EP2 modulator = modulators of human EP2 prostaglandin E2 receptor | actives 0.83% (n = 260,000) | AID 940 | EP2-expressing cells, cAMP HTRF FRET, PGE2 co-stimulation | P43116 | induction, % at 25 µM;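 active = compounds whose cAMP rise, as percent of the full-agonist control response, exceeds 60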;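 also: rat C6 glioma line stably carrying human EP2 under a CMV promoter; the protocol text gives 20 µM as final concentration; 100% = response of wells given 1 µM PGE2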
Target sequence (P43116 whole entry, looked up): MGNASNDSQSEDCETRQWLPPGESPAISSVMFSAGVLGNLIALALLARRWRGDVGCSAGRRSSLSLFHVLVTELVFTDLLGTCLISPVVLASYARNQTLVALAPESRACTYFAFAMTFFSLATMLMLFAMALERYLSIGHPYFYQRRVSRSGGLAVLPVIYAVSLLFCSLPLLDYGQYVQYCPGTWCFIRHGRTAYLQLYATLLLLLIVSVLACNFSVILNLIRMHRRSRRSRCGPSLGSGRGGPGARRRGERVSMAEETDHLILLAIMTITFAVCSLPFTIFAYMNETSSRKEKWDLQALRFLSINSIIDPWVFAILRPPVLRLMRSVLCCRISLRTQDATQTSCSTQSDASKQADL
EP2 antag = EP2 receptor (human) inhibition; P43116; C6 glioma cells expressing human EP2, cAMP TR-FRET; cells stimulated with saturating PGE2; inhibition, % at 25 µM; actives 0.52% (n = 260,000);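 active = percent inhibition above 40 after rounding to a whole number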;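 also: rat C6 glioma host cells with rolipram phosphodiesterase inhibitor present; the protocol text gives 20 µM as final concentration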
HKDC1 inhibitor = blocks human hexokinase HKDC1 activity; Q2TB90; recombinant HKDC1, G6PDH/diaphorase resazurin coupled fluorescence; inhibition, % at 20 µM; actives 0.16% (n = 340,000);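 active = inhibition above about 35% when tested at 20 µM, limit read from the data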;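 also: plate controls were DMSO wells with enzyme for no effect and DMSO wells lacking enzyme for full effect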
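Material – in-house recombinant HK5 (HKDC1) enzyme · Quantity – HKDC1 at 5 µg/mL · Buffer or medium – pH 8.0 Tris buffer with 10 mM MgCl2 · Reagent – glucose with 1 mM ATP · Dosing – single 20 µM dose · Times – reaction time 90 min, room temperature, protected from light · Technique – resorufin fluorescence at 613 nm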
TbHK1 inh = T. brucei hexokinase 1 inhibition | recombinant TbHK1, G6PDH-coupled NADH A340 | inhibition, % at 10 µM | actives 0.11% (n = 220,000);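 active = inhibition of 50% or more in the single-dose primary screen; inactive = inhibition below 50%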
PfGluPho inh = PfG6PD (Plasmodium falciparum) enzyme inhibition | inhibition, % at 20 µM | actives 0.78% (n = 350,000) | PfGluPho enzyme, NADPH resazurin-diaphorase fluorescence;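 active = inhibition reaching at least a set limit at 20 µM in the primary screen, cut at about 59% in these data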;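 also: 0% = DMSO wells with substrate and 100% = DMSO wells lacking glucose-6-phosphate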
PHOSPHO1 block = blocks human PHOSPHO1 phosphatase activity; actives 1.1% (n = 290,000); inhibition, % at 13.3 µM; recombinant PHOSPHO1, absorbance phosphatase assay; in the data active = inhibition above about 60%
Target sequence (Q8TCT1 whole entry, looked up): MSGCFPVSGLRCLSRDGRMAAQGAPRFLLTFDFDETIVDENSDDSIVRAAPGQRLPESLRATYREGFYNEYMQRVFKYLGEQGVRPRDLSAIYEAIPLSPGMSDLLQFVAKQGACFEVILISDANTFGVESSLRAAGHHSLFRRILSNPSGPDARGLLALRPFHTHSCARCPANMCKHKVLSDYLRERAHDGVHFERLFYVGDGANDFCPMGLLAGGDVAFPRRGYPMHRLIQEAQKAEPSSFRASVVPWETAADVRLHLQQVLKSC
An asterisk follows results filed as active; · = no result given; ! = a repeat was not active.

SMILES | EP2 modulator | EP2 antag | HKDC1 inhibitor | TbHK1 inh | PfGluPho inh | PHOSPHO1 block
CCCC(c1nnnn1CC1CCCO1)N(Cc1cc2cc(C)ccc2[nH]c1=O)CC1CCCO1 (stereo not drawn) | 23 | 15 | · | · | · | ·
COC(=O)Nc1sc2c(c1C(=O)NC1CC1)CCCCCC2 | 10 | 8 | -7 | -4 | 10 | 88*
CCC(c1nnnn1C1CCCCC1)N(Cc1cc2cc(C)ccc2[nH]c1=O)C1CCCC1 (stereo not drawn) | 28 | 12 | · | · | · | ·
O=C(CN1C(=O)NC2(CCSC2)C1=O)N1CCN(c2ccc(F)cc2)CC1 (stereo not drawn) | · | 5 | 3 | 1 | 2 | 99*
OCc1cc(C(O)CNCCCCCCOCCCCc2ccccc2)ccc1O (stereo not drawn) | 69* | 17 | 13 | · | -1 | 28
O=C(c1cn(C[C@H]2CCCN(C(=O)c3cccs3)C2)nn1)N1CCOCC1 | -34 | · | · | · | · | ·
C/C(=N\Nc1cc(C(F)(F)F)ccc1Cl)c1ccccc1O | 65* | 5 | -6 | -8 | 13 | 1
Cc1ccc2c(c1)cc(C)c1nn(CC(=O)N3CCC(C(N)=O)CC3)c(=O)n12 | -50 | 10 | · | · | · | ·
COc1cc(C)ccc1Oc1nc(-c2ccccc2O)nc2ccccc12 | 34 | 17 | -1 | -2 | 3 | 20
O=C(CCCCCNC(=S)Nc1ccc(Cl)cc1)C[N+](=O)[O-] | 39 | 5 | -11 | -4 | 3 | 23
Cc1cc(CN(C)C(=O)c2cc(COc3ccc(F)cc3Cl)on2)n[nH]1 | -100 | 17 | -7 | -1 | 5 | 60*
C1=CC2c3ccccc3NC(c3ccncc3)C2C1 (stereo not drawn) | 21 | -1 | 14 | -7 | 55 | 79*
CCOc1ccc(OCC)c(-c2c(=O)n(OCc3ccccc3Br)c3ccccc3[n+]2[O-])c1 | 64* | 5 | -4 | -17 | -1 | 18
Cc1ccsc1/C=C/c1ccc2cccc(O)c2n1 | -29 | 4 | 5 | -2 | 2 | 86*
FC(F)(F)c1cc(NC(=S)N2c3ccccc3-n3cccc3[C@H]2c2cccnc2)cc(C(F)(F)F)c1 | -16 | 44* | · | · | · | ·
Cc1ccc2c(c1)C1CN(C)CCC1N2CC(=O)N(C)c1ccccc1 (stereo not drawn) | 4 | 6 | -2 | 3 | 8 | 83*
CC1Cc2nc(SCC(N)=O)n(Cc3ccccc3)c(=O)c2S1 (stereo not drawn) | 28 | 12 | -1 | -32 | 12 | 22
O=C1C2=C(Nc3cc([N+](=O)[O-])ccc3N2)O[C@H]1c1ccc([C@H]2OC3=C(Nc4ccc([N+](=O)[O-])cc4N3)C2=O)cc1 | -24 | 58* | · | · | · | ·
Cc1ccccc1Nc1nnc(SCC(=O)NC(=O)NCc2ccco2)s1 | 8 | · | 2 | -4 | 6 | 82*
C1CSC2(N1)C1CC3CC2CC(C1)C31NCCS1 (stereo not drawn) | 19 | 7 | -8 | -2 | -4 | 61*
O=C(NC1CCCCC1)C1CC(=O)N(c2ccc(Cl)cc2)C1 (stereo not drawn) | 5 | 5 | -5 | 2 | 14 | 9
O=C1/C(=C/c2ccc(N3CCCC3)cc2)NC(=S)N1C1CC1 | 15 | 14 | -7 | -9 | 0 | 102*
CCOC(=O)c1sc2cc([N+](=O)[O-])cc(SCC(C)C)c2c1N | 31 | 7 | -6 | 0 | 1 | 64*
C=CCCC(=O)Nc1nc(C)c(-c2csc(Nc3cccc(OC)c3)n2)s1 | 23 | 19 | -3 | -10 | 33 | 104*
c1ccc(COC2CCCN(Cc3nc(-c4cnccn4)no3)C2)nc1 (stereo not drawn) | 1 | 1 | 15 | -9 | 3 | 61*
SMILES | EP2 modulator | EP2 antag | HKDC1 inhibitor | TbHK1 inh | PfGluPho inh | PHOSPHO1 block
O=C(c1c[nH]c(C(=O)C(Cl)(Cl)Cl)c1)c1ccccc1Cl | -10 | 16 | 14 | -6 | 6 | -17
COc1cccc(C=NNC(=O)CCCC(=O)NN=Cc2cccc(OC)c2)c1 | · | · | -4 | · | 14 | ·
O=C(NCC1(c2ccccc2)CCCC1)C1(c2ccccc2)CCCC1 | 62* | 3 | -4 | 10 | -9 | 21
Cc1cccc2cc(C(c3nnnn3Cc3ccccc3)N3CCCCC3)c(=O)[nH]c12 (stereo not drawn) | 68* | 13 | · | · | · | ·
COc1ccc(N2CC(C(=O)NCCCN3CCOCC3)CC2=O)cc1 (stereo not drawn) | 15 | 3 | 0 | 25 | -2 | 60*
CCN1/C(=C/c2ccc3cc(C)ccc3[n+]2CC)Sc2ccc(C)cc21 | -62 | 14 | · | · | · | ·
COc1ccc(S(=O)(=O)N2CCCOC2CNC(=O)C(=O)NCCCn2ccnc2)cc1 (stereo not drawn) | 17 | 4 | 1 | -8 | 8 | 61*
COc1cc(C)c(CNC(=O)Cn2cnc3sc(C)cc3c2=O)cc1C(C)C | -26 | 4 | · | · | · | ·
c1cncc(CSc2nnc3c4ccccc4nc(C4CCCCC4)n23)c1 | 65* | 9 | · | · | · | ·
COc1cccc(N2C(=O)c3cccnc3C2O)c1 (stereo not drawn) | · | · | -4 | · | 6 | 2
Cc1ccc2[nH]c(=O)c(C(c3nnnn3Cc3ccccc3)N3CCc4ccccc43)cc2c1 (stereo not drawn) | 28 | 3 | 14 | -15 | 30 | 43
Cc1cc(O)c(C=O)c2c1C(=O)Oc1c(CO)c(O)c3c(c1O2)C(O)OC3=O (stereo not drawn) | -9 | 11 | 37* | 22 | 25 | 44
Cc1ccc2[nH]c3c(N4CCN(Cc5ccccc5)CC4)ncnc3c2c1 | -37 | 31 | 2 | -13 | 9 | -4
Clc1ccccc1CSc1nnc(-c2ccccn2)n1Cc1ccco1 | 32 | 6 | 2 | -3 | 4 | 59
COc1ccccc1CC(C)NC(=O)Cn1cnc2sc(C)cc2c1=O (stereo not drawn) | -67 | 4 | · | · | · | ·
CCSC1=C(C#N)C(c2ccc3c(c2)OCO3)C2=C(CCCC2=O)N1 (stereo not drawn) | 14 | 6 | 1 | -9 | 0 | 6
CCOC(=O)c1cnn(-c2nc(-c3ccccc3)cs2)c1C(F)(F)F | 25 | 5 | 2 | 4 | 20 | 22
CCC(=O)Nc1nc(C)c(C(=O)Nc2cccc(OC)c2)s1 | -67 | 10 | · | · | · | ·
O=C(c1ccco1)N(Cc1ccc([N+](=O)[O-])cc1)c1ccc(Cl)cc1 | 16 | 3 | 0 | 0 | -2 | -5
CN(Cc1cc(C(C)(C)C)cc(Br)c1O)Cc1cc(C(C)(C)C)cc(Br)c1O | 5 | 43* | · | · | · | ·
Cc1ccc(S(=O)(=O)Nc2nc(C)cc(NNC(=S)S)n2)cc1 | 6 | 20 | · | · | · | ·
CCC(c1nnnn1CCOC)N(CCCO)Cc1cc2cc(C)c(C)cc2[nH]c1=O (stereo not drawn) | -23 | 8 | · | · | · | ·
C=CCn1c(=S)[nH]c2scc(-c3cccs3)c2c1=O | -20 | 63* | -8 | -4 | -5 | 40
COc1ccc(OC)c(NC2c3ncccc3C(=O)N2Cc2ccco2)c1 (stereo not drawn) | 22 | 7 | -2 | 1 | 0 | 30
COCCCNC(=O)c1ccc(N2CCCC2)c(NS(=O)(=O)c2ccc(C)cc2)c1 | 10 | 4 | 20 | -16 | 11 | 64*
